Results taken from ChEMBL document CHEMBL4049392, “New azole derivatives showing antimicrobial effects and their mechanism of antifungal activity by molecular modeling studies” (Eur J Med Chem, 2017).
In brackets after ≈: the same amount, converted by molar mass.

How the values were obtained:
Candida albicans [1] = assay: Anti-fungal activity against Candida albicans ATCC 90028 after 48 hrs by broth microdilution method; format: functional; settings: ATCC 90028, 48 h
Summary of the method: (§1)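 CLSI broth microdilution in RPMI 1640 (with glutamine, without bicarbonate) buffered to pH 7.0 with MOPS. Inoculum was prepared from 24 h Sabouraud dextrose agar subcultures, final 0.5 to 2.5 10^3 cfu/mL. Twofold dilutions were made from DMSO stocks. Incubated 35 °C for 48 h. MIC was the lowest concentration with no visible growth; for the fluconazole reference, MIC was taken at about 80% growth inhibition versus control.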

Pichia kudriavzevii = assay: Anti-fungal activity against Candida krusei ATCC 6258 after 48 hrs by broth microdilution method; format: functional; settings: ATCC 6258, 48 h; summary of the method: as §1
Candida parapsilosis = assay: Anti-fungal activity against Candida parapsilosis ATCC 90018 after 48 hrs by broth microdilution method; format: functional; settings: Lodderomyces parapsilosis, ATCC 90018, 48 h; summary of the method: as §1
Staphylococcus aureus = assay: Antibacterial activity against Staphylococcus aureus ATCC 29213 after 18 to 24 hrs by broth microdilution method; format: functional
Summary of the method: (§2)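 CLSI broth microdilution in Mueller Hinton broth, with inoculum from 24 h Mueller Hinton agar subcultures, final about 5 10^5 cfu/mL. Compounds were dissolved in DMSO and tested as twofold dilutions in wells. Plates were incubated at 35 °C for 18–24 h. MIC was read as the lowest concentration completely inhibiting visible growth. Ciprofloxacin was the reference.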

Enterococcus faecalis = assay: Antibacterial activity against Enterococcus faecalis ATCC 29212 after 18 to 24 hrs by broth microdilution method; format: functional; summary of the method: as §2
Escherichia coli = assay: Antibacterial activity against Escherichia coli ATCC 25922 after 18 to 24 hrs by broth microdilution method; format: functional; summary of the method: as §2
Pseudomonas aeruginosa = assay: Antibacterial activity against Pseudomonas aeruginosa ATCC 27853 after 18 to 24 hrs by broth microdilution method; format: functional; summary of the method: as §2
Nakaseomyces glabratus = assay: Anti-fungal activity against drug-resistant Candida glabrata after 48 hrs by broth microdilution method; format: functional
Summary of the method: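 Clinical resistant C. glabrata isolate, stored frozen in glycerol and subcultured twice on Sabouraud dextrose agar. CLSI broth microdilution in RPMI 1640 (glutamine, no bicarbonate) buffered to pH 7.0 with MOPS. Inoculum from 24 h subcultures, final 0.5 to 2.5 x10^3 cfu/mL. DMSO-dissolved compounds in twofold dilutions, 35 C for 48 h. MIC is the lowest concentration giving complete visual growth inhibition; fluconazole reference read at about 80% inhibition.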

[2] = Cytotoxicity against human U937 cells assessed as cell viability at 10 to 100 ug/ml after 48 hrs by MTT assay relative to control; format: cell-based, U-937; settings: read-out: Activity
Summary of the method: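 U937 human monocytic cells, 4 10^3 per well in RPMI-1640 with 10% FBS, L-glutamine, penicillin and streptomycin, at 37 °C and 5% CO2. Compounds in DMSO were added at five final concentrations for 48 h, in triplicate. MTT was added for 4 h, formazan was dissolved overnight in SDS/23% DMF, and OD was read at 570 nm. Results are % reduction in viable cells versus control.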

Candida albicans [3] = assay: Antibiofilm activity against Candida albicans SC5314 after 24 hrs by spectrophotometric method; format: functional
Summary of the method: (§3)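 Biofilms were grown on Calgary device pegs from a 10^6 cfu/mL inoculum for 24 h at 37 °C. Pegs were rinsed in saline, then challenged with twofold dilutions for 24 h at 35 °C. Biofilm was recovered by 5 min sonication into RPMI 1640 with 2% glucose and incubated overnight. OD was read at 550 nm plus visual turbidity. MBEC was the lowest concentration preventing regrowth. MBIC was the minimum concentration preventing initial biofilm formation, judged by visual turbidity.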

Candida albicans [4] = assay: Antibiofilm activity against Candida albicans SC5314 after 24 hrs by turbidity assay; format: functional; summary of the method: as §3

| SMILES | MIC (Candida albicans [1]) [µg/mL] | MIC (Pichia kudriavzevii) [µg/mL] | MIC (Candida parapsilosis) [µg/mL] | MIC (Staphylococcus aureus) [µg/mL] | MIC (Enterococcus faecalis) [µg/mL] | MIC (Escherichia coli) [µg/mL] | MIC (Pseudomonas aeruginosa) [µg/mL] | MIC (Nakaseomyces glabratus) [µg/mL] | viability at 48 h [2] [%] | MBEC (Candida albicans [3]) [µg/mL] | MBIC (Candida albicans [4]) [µg/mL] |
| --- | --- | --- | --- | --- | --- | --- | --- | --- | --- | --- | --- |
| CCC(=O)OC(Cn1ccnc1)c1ccccc1.Cl (stereo not drawn) | 64 | 32 | 8 | 1020 | 128 | 512 | 256 |  |  |  |  |
| Cl.O=C(CCC(=O)c1ccccc1)OC(Cn1ccnc1)c1ccc(Cl)cc1 (stereo not drawn) | 4 | 16 | 4 | 8 | 256 | 256 | 256 | 32 | 70 to 80 |  |  |
| Cl.O=C(OC(Cn1ccnc1)c1ccc(Cl)cc1)C1CCCCC1 (stereo not drawn) | 1 | 8 | 1 | 256 | 512 | 256 | 1020 | 0.5 | 70 to 80 | 512 | 8 |
| Cl.O=C(Cc1ccccc1)OC(Cn1ccnc1)c1ccccc1 (stereo not drawn) | 64 | 128 | 32 | 128 | 64 | 512 | 128 |  |  |  |  |
| Cl.O=C(CCCc1ccccc1)OC(Cn1ccnc1)c1ccccc1 (stereo not drawn) | 4 | 32 | 4 | 8 | 128 | 1020 | 256 | > 32 |  |  |  |
| Cl.O=C(Cc1ccccc1)OC(Cn1ccnc1)c1ccc(Cl)cc1 (stereo not drawn) | 0.5 | 4 | 2 | 16 | 256 | 256 | 256 | 4 | 70 to 80 |  |  |
| CCCC(=O)OC(Cn1ccnc1)c1ccc(Cl)cc1.Cl (stereo not drawn) | 0.5 | 4 | 1 | 64 | 256 | 512 | 256 | 16 | 70 to 80 | 1024 | >32 |
| CCCCC(=O)OC(Cn1ccnc1)c1ccc(Cl)cc1.Cl (stereo not drawn) | 0.5 | 8 | 0.5 | 32 | 128 | 512 | 256 | 0.25 | 70 to 80 | 1024 | 8 |
| CC(=O)CCC(=O)OC(Cn1ccnc1)c1ccc(Cl)cc1.Cl (stereo not drawn) | 64 | 32 | 16 | 512 | 256 | 512 | 256 |  |  |  |  |
| O=C(O)c1cn(C2CC2)c2cc(N3CCNCC3)c(F)cc2c1=O [CIPROFLOXACIN] |  |  |  | 0.5 (≈ 1.51 µM) | 1.5 (≈ 4.53 µM) | 0.005 (≈ 0.0151 µM) | 1.5 (≈ 4.53 µM) |  |  |  |  |
| OC(Cn1ccnc1)c1ccccc1 (stereo not drawn) | 256 (≈ 1360 µM) | 256 (≈ 1360 µM) | 256 (≈ 1360 µM) | 1020 (≈ 5440 µM) | 512 (≈ 2720 µM) | 512 (≈ 2720 µM) | 512 (≈ 2720 µM) |  |  |  |  |
| CCC(=O)OC(Cn1ccnc1)c1ccc(Cl)cc1.Cl (stereo not drawn) | 4 | 32 | 4 | 256 | 256 | 512 | 256 | 32 | 70 to 80 |  |  |
| CC(=O)OC(Cn1ccnc1)c1ccc(Cl)cc1.Cl (stereo not drawn) | 64 | 32 | 8 | 256 | 256 | 512 | 256 |  |  |  |  |
| OC(Cn1ccnc1)c1ccc(Cl)cc1 (stereo not drawn) | 128 (≈ 575 µM) | 256 (≈ 1150 µM) | 128 (≈ 575 µM) | 64 (≈ 287 µM) | 128 (≈ 575 µM) | 256 (≈ 1150 µM) | 256 (≈ 1150 µM) |  |  |  |  |
| CC(=O)CCC(=O)OC(Cn1ccnc1)c1ccccc1.Cl (stereo not drawn) | 256 | 256 | 256 | 512 | 128 | 512 | 256 |  |  |  |  |
| Cl.O=C(/C=C/c1ccccc1)OC(Cn1ccnc1)c1ccc(Cl)cc1 (stereo not drawn) | 4 | 16 | 2 | 1020 | 256 | 512 | 256 | 2 | 70 to 80 |  |  |

| SMILES | MIC (Candida albicans [1]) [µg/mL] | MIC (Pichia kudriavzevii) [µg/mL] | MIC (Candida parapsilosis) [µg/mL] | MIC (Staphylococcus aureus) [µg/mL] | MIC (Enterococcus faecalis) [µg/mL] | MIC (Escherichia coli) [µg/mL] | MIC (Pseudomonas aeruginosa) [µg/mL] | MIC (Nakaseomyces glabratus) [µg/mL] | viability at 48 h [2] [%] | MBEC (Candida albicans [3]) [µg/mL] | MBIC (Candida albicans [4]) [µg/mL] |
| --- | --- | --- | --- | --- | --- | --- | --- | --- | --- | --- | --- |
| Cl.O=C(OC(Cn1ccnc1)c1ccccc1)c1ccccc1 (stereo not drawn) | 32 | 64 | 32 | 64 | 64 | 256 | 256 | > 32 |  |  |  |
| C/C=C/C=C/C(=O)OC(Cn1ccnc1)c1ccccc1.Cl (stereo not drawn) | 32 | 32 | 8 | 512 | 64 | 512 | 256 |  |  |  |  |
| Cl.O=C(CCC(=O)c1ccccc1)OC(Cn1ccnc1)c1ccccc1 (stereo not drawn) | 16 | 128 | 32 | 128 | 64 | 512 | 256 |  |  |  |  |
| CC(C)CC(=O)OC(Cn1ccnc1)c1ccccc1.Cl (stereo not drawn) | 2 | 32 | 2 | 256 | 128 | 512 | 256 | > 32 |  |  |  |
| CCCC(=O)OC(Cn1ccnc1)c1ccccc1.Cl (stereo not drawn) | 64 | 32 | 16 | 512 | 128 | 512 | 256 |  |  |  |  |
| CC(=O)OC(Cn1ccnc1)c1ccccc1.Cl (stereo not drawn) | 128 | 128 | 64 | 1020 | 256 | 512 | 256 |  |  |  |  |
| CC(C)CC(=O)OC(Cn1ccnc1)c1ccc(Cl)cc1.Cl (stereo not drawn) | 0.25 | 4 | 0.25 | 32 | 128 | 512 | 256 | 1 | 70 to 80 | 1024 | 8 |
| Cl.O=C(OC(Cn1ccnc1)c1ccccc1)c1ccc(-c2ccccc2)cc1 (stereo not drawn) | 0.125 | 8 | 0.125 | 512 | 128 | 512 | 256 | 2 | 70 to 80 | 1024 | 8 |
| Cl.O=C(OC(Cn1ccnc1)c1ccccc1)C1CCCCC1 (stereo not drawn) | 16 | 128 | 16 | 64 | 32 | 512 | 256 |  |  |  |  |
| CCCCC(=O)OC(Cn1ccnc1)c1ccccc1.Cl (stereo not drawn) | 8 | 32 | 8 | 256 | 128 | 512 | 256 | 32 |  |  |  |
| CCCC(CCC)C(=O)OC(Cn1ccnc1)c1ccccc1.Cl (stereo not drawn) | 32 | 32 | 32 | 16 | 32 | 512 | 256 | > 32 |  |  |  |
| CCCC(CCC)C(=O)OC(Cn1ccnc1)c1ccc(Cl)cc1.Cl (stereo not drawn) | 128 | 64 | 64 | 1020 | 32 | 512 | 256 |  |  |  |  |
| Cl.O=C(OC(Cn1ccnc1)c1ccc(Cl)cc1)c1ccccc1 (stereo not drawn) | 4 | 32 | 2 | 128 | 512 | 512 | 256 | 16 | 70 to 80 |  |  |
| Cl.O=C(CCCc1ccccc1)OC(Cn1ccnc1)c1ccc(Cl)cc1 (stereo not drawn) | 2 | 8 | 2 | 128 | 128 | 512 | 512 | 8 | 70 to 80 |  |  |
| OC(Cn1cncn1)(Cn1cncn1)c1ccc(F)cc1F [FLUCONAZOLE] | 0.25 (≈ 0.816 µM) | 16 (≈ 52.2 µM) | 0.25 (≈ 0.816 µM) |  |  |  |  | 32 (≈ 104 µM) |  |  |  |
